High-throughput results as filed in PubChem BioAssay.
NPY Y2 blocker: blocks the human neuropeptide Y Y2 receptor; P49146; NPY-Y2 expressing cells, antagonist mode; inhibition, % at 2.7 µM; 140,000 tested, 0.99% active; in the data active = inhibition above about 17%;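 note: 0% = vehicle with agonist challenge and 100% = reference antagonist with challenge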
Target sequence (P49146 whole entry, looked up): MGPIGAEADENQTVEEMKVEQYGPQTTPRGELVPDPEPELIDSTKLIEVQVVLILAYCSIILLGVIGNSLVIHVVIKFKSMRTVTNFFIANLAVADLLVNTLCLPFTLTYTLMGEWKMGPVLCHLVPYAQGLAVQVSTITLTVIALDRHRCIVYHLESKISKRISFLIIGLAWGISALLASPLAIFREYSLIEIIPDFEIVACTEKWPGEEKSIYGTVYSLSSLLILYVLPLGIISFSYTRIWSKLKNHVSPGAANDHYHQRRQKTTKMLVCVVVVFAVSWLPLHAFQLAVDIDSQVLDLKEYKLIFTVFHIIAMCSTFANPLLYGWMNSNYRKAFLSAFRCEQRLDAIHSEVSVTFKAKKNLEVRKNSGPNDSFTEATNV
Cl transport mod: modulators of human KCC2 chloride dependent transport; Q9H2X9; KCC2 cells, thallium flux FluoZin-2 fluorescence; B-score of Tl+ flux slope (higher = more flux/activation; lower = inhibition) at 10 µM; 190,000 tested, 2.2% active; AID 1456;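 active = thallium flux slope and its plate-corrected score both differing from the plate sample mean at a set confidence after two filtering rounds, in either direction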;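 note: slope of fluorescence scaled to starting intensity during 10 to 20 s after thallium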
Furin inhibitor: blocks human furin protease activity. 220,000 tested, 0.061% active. AID 463115. P09958. purified furin, fluorogenic substrate cleavage. inhibition, % at 20 µM or 30 µM; in the data active = inhibition above about 25%
NPY1 pot ag: potentiators or agonists of human neuropeptide Y receptor Y1; P25929; NPY-Y1 expressing cells, potentiator/agonist activation; activation, % at 3.6 µM; 220,000 tested, 0.37% active; AID 1304; in the data active = activation above about 33%, passing the limit was not always enough;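 note: cells stimulated with NPY at EC10 then isoproterenol at EC100; 0% = low agonist plus stimulus and 100% = saturating agonist plus stimulus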
Target sequence (P25929 whole entry, looked up): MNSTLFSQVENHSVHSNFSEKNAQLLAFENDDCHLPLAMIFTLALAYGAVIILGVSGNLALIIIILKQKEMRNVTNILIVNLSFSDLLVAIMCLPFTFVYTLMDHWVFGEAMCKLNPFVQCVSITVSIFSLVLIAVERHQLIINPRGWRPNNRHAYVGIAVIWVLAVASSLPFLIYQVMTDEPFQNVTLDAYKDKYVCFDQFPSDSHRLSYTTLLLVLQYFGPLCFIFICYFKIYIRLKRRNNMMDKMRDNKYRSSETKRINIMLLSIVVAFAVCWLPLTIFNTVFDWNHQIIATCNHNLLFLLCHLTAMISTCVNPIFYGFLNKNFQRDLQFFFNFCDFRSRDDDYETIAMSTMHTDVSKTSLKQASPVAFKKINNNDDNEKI
NPY Y1 blocker: NPY-Y1 (human) receptor antagonism; P25929; HEK293-CNG Y1 cells, membrane potential fluorescence; NPY at EC95, then isoproterenol; inhibition, % at 3.6 µM; 200,000 tested, 1% active;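 active = inhibition above the campaign mean inhibition of all tested compounds plus 3 SD, cut at about 20% in these data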;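 note: 0% = DMSO wells given NPY plus isoproterenol and 100% = isoproterenol alone without NPY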
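System: HEK293 cells with Y1 receptor plus CNG channel / Probe or stimulus: NPY 25 nM then isoproterenol 1 µM plus Ro 20-1724 25 µM / Compound: one concentration, 3.6 µM, in 0.4% DMSO / Schedule: compound incubation 1 h at room temperature, readout 45 min post-stimulation / Measured by: membrane potential fluorescence / Read-out: % inhibition of NPY effect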
NPY2 pot ag: human NPY-Y2 potentiation or agonism, primary screen; activation, % at 3.6 µM; 220,000 tested, 0.45% active; AID 1359; cells expressing NPY-Y2, potentiator/agonist read-out; in the data active = activation above about 27%;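 note: cells stimulated with NPY near EC25 plus isoproterenol at EC100; 0% = vehicle plus submaximal agonist and 100% = vehicle plus saturating agonist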
NPY-Y2 pot conf: human NPY-Y2 potentiation or agonism, confirmation. shares compounds with NPY2 pot ag. cell-based NPY-Y2 potentiator/agonist assay. activation, % at 3.6 µM. 450 tested, 20% active; in the data active = activation above about 33%
NPY-Y1 counter: potentiates or activates NPY-Y1, counter-screen for NPY-Y2 hits; shares compounds with NPY2 pot ag; Y1 HEK293-CNG cells, membrane potential fluorescence; activation, % at 3.6 µM; 450 tested, 20% active; AID 1651; in the data active = activation above about 45%;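 note: cells stimulated with submaximal NPY then isoproterenol with phosphodiesterase inhibitor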
NPY-Y1 agonist 2: counter-screen for NPY-Y2 potentiators: agonists of human NPY-Y1 | shares compounds with NPY2 pot ag | HEK293 Y1-CNGC, membrane potential fluorescence, agonism | activation, % at 3.6 µM | 450 tested, 37% active;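 active = activation above the mean of DMSO-only control wells plus 3 SD, cut at about 18% in these data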;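 note: cells stimulated with 1 µM isoproterenol plus the PDE inhibitor Ro 20-1724; 0% = isoproterenol with DMSO and no NPY and 100% = 40 nM NPY; Y1 agonists lower the membrane potential dye signal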
CNGC inh: counter-screen for NPY-Y2 potentiators: inhibitors of CNG channel activity. HEK293-CNG parental, isoproterenol cAMP, membrane potential fluorescence. 450 tested, 32% active. shares compounds with NPY2 pot ag. inhibition, % at 3.6 µM. AID 1703;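 active = inhibition above the control-well mean plus 3 SD of those wells, cut at about 22% in these data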;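 note: 0% = DMSO with isoproterenol and 100% = DMSO without isoproterenol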
NPY-Y2 ag 2: counter-screen for NPY-Y2 potentiators: agonists of human NPY-Y2; shares compounds with NPY2 pot ag; HEK293 Y2/CNGC cells, membrane potential fluorescence, agonist mode; activation, % at 3.6 µM; 450 tested, 56% active; AID 1710;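 active = activation above the mean of solvent-only control wells plus 3 SD, cut at about 10% in these data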;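 note: cells stimulated by isoproterenol with no NPY added so direct agonism is tested; 0% = DMSO with isoproterenol alone and 100% = NPY at EC100 plus isoproterenol; agonism lowers probe fluorescence through less cAMP and CNG channel opening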
Numbers without * were called inactive; . = no result shown. A selection: hits, their analogues and other compounds. The true share with any hit is near 3.7%.

SMILES	NPY Y2 blocker	Cl transport mod	Furin inhibitor	NPY1 pot ag	NPY Y1 blocker	NPY2 pot ag	NPY-Y2 pot conf	NPY-Y1 counter	NPY-Y1 agonist 2	CNGC inh	NPY-Y2 ag 2
CCn1[nH]c(=O)c(=Nc2c(C)n(C)n(-c3ccccc3)c2=O)cc1-c1ccc(Cl)cc1	1.2	-0.75	-22.6	52.6	-7.2	41.5*	38.2*	59.6*	42.9*	53.0*	30.3*
CCCCN(C)C(=O)c1ccc(S(=O)(=O)N2CCOCC2)cc1	0.5	-0.116	-11.6	-8.8	-1.6	-5.1	.	.	.	.	.
FC(F)(F)c1cnc(NNC(=S)Nc2ccc(Cl)cc2)c(Cl)c1	5.3	30.1*	-21.8	38.0	-5.2	41.9*	8.3	-26.5	-14.3	-7.4	16.3*
COc1ccc(-c2csc(N3CCN(c4cc(C)nc5ccccc45)CC3)n2)cc1OC	.	0.0893	1.5	-1.2	7.6	31.7*	40.4*	39.1	16.0	32.7*	29.2*
O=C(CN(c1cccc(C(F)(F)F)c1)S(=O)(=O)c1ccc(Cl)c([N+](=O)[O-])c1)NCc1ccc(F)cc1	-3.0	0.742	-21.1	39.4	-11.5	35.5*	67.8*	84.7*	85.2*	64.0*	79.0*
N/C(=N\OC(=O)c1ccc(OCC(F)(F)F)nc1)c1ccc(Cl)cc1	.	0.0165	-20.9	-36.3	.	81.6*	-11.4	-5.1	-16.4	-11.4	9.1
CSc1ccccc1NC(=O)c1cc(C)on1	-0.7	.	-14.5	1.3	7.2	-7.0	.	.	.	.	.
N#Cc1cccc(NC(=S)Nc2ccccc2)c1	1.1	0.0294	-7.6	-5.3	3.1	-9.1	.	.	.	.	.
O=C(Nc1ccc(S(=O)(=O)Nc2ncccn2)cc1)c1ccc(Br)s1	1.3	-0.513	-15.5	11.6	-0.4	27.7*	3.1	5.2	10.3	6.8	9.1
O=[N+]([O-])c1cccc2c(N3CCOCC3)ccnc12	.	-1.15	-16.2	4.5	-0.3	40.3*	1.6	5.7	5.0	3.8	12.7*
CC(=O)c1c(C)n(-c2ccccc2)c2ccc(OCC(O)CN3CCOCC3)cc12 (stereo unspecified)	14.0	-0.163	-18.1	-25.7	5.0	-24.2	.	.	.	.	.
O=C(Nc1ccccc1C(=O)N1CCCC1)c1ccc(Cl)c([N+](=O)[O-])c1	.	1.1	-11.8	34.8	-11.8	27.5*	3.0	6.9	4.5	-3.1	10.1*
COC(=O)c1ccsc1NC(=O)C1=COCCO1	0.4	-0.169	-5.3	-3.5	-8.7	50.7*	-5.5	-3.3	-11.9	-9.4	-7.2
O=C(CSc1ncnc2sc3c(c12)CCCC3)c1ccccc1	2.0	2.82	-10.1	-21.8	-3.4	-6.1	.	.	.	.	.
CC1CC(C)CN(c2ccc([N+](=O)[O-])nc2)C1 (stereo unspecified)	.	.	-9.3	2.1	2.0	18.6	.	.	.	.	.
COc1ccccc1Oc1nc2c(c(=O)n(Cc3ccccc3F)c(=O)n2C)n1C	1.9	6.08	-16.0	-19.1	-2.6	16.1	.	.	.	.	.
CC(c1nnc(SCC(=O)Nc2cccnc2Cl)n1Cc1ccccc1)N(C)C (stereo unspecified)	.	0.493	-12.9	-0.3	0.5	-6.0	.	.	.	.	.
CCc1ccc(N(CC(=O)Nc2nc3ccc(C)cc3s2)S(=O)(=O)c2c(C)noc2C)cc1	1.6	.	-27.4	25.6	0.7	31.2*	28.2	29.9	45.0*	33.5*	49.0*
O=C(O)c1ccccc1C(=O)N1CCN(c2cccc(Cl)c2)CC1	5.3	-0.444	-9.6	-13.6	4.3	0.8	.	.	.	.	.
O=C(O)C1CC=CCC1C(=O)N1CCN(c2nc(-c3ccccc3)c3ccccc3n2)CC1 (stereo unspecified)	7.3	.	-29.6	43.4	14.3	36.6*	16.5	2.1	17.9*	-5.7	14.3*
CCN(CC)CCCN(C(=O)c1ccco1)c1nc(-c2ccc(C)cc2)cs1	.	0.599	-25.7	17.5	11.0	25.3*	63.6*	65.4*	45.1*	58.4*	61.6*
CC(C)Cn1c(N)c(C(=O)COC(=O)CC23CC4CC(CC(C4)C2)C3)c(=O)n(C)c1=O	1.9	-0.606	-14.8	21.3	-3.4	38.2*	4.3	-10.4	-26.0	-1.4	2.3
COc1cc(C(=O)NCC(=O)OCCN2C(=O)c3ccccc3C2=O)cc(OC)c1OC	.	1.07	-23.9	-7.3	2.6	-6.7	.	.	.	.	.
O=C1C2CC=CCC2C(=O)N1c1ccc(NCCc2ccc(O)cc2)c([N+](=O)[O-])c1 (stereo unspecified)	-1.8	-3.26	0.3	39.9	-10.2	46.4*	5.1	-1.6	4.3	10.5	13.0*
O=C(Cn1nc(CNc2ccc(Br)cc2)[n+]2c1CCCCC2)c1ccc([N+](=O)[O-])cc1	.	0.0204	-10.7	14.1	.	-7.0	.	.	.	.	.
SMILES	NPY Y2 blocker	Cl transport mod	Furin inhibitor	NPY1 pot ag	NPY Y1 blocker	NPY2 pot ag	NPY-Y2 pot conf	NPY-Y1 counter	NPY-Y1 agonist 2	CNGC inh	NPY-Y2 ag 2
COc1ccc(CC(=O)NNC(=O)COc2ccc(Br)cc2C)cc1OC	7.8	0.624	-18.1	-5.6	5.0	6.3	.	.	.	.	.
Nc1nc(N2CCCCC2)nc2ccccc12	1.2	-1.2	-25.3	-5.1	-0.3	54.5*	71.5*	79.2*	43.6*	40.1*	71.6*
COCCNC(=O)C(c1ccc(O)cc1)N(C(=O)CCC(=O)Nc1nccs1)c1cccc(C)c1 (stereo unspecified)	.	1.15	-19.5	2.6	0.6	10.5	.	.	.	.	.
N#Cc1c(Cl)nsc1NN	.	-0.929	-28.3	22.3	1.4	30.9*	16.8	27.2	27.2*	15.1	30.1*
Cc1cc(Nc2ccccc2)nc(-c2ccccc2O)n1	-4.6	0.437	-17.6	1.2	-6.4	33.8*	36.6*	42.6	28.7*	26.6*	37.1*
CC(=O)SCCC(=O)Nc1ccccc1	-7.2	-0.679	-21.4	26.4	-15.6	43.7*	31.6	41.2	51.6*	37.2*	46.8*
CN(C)c1ccc(/C=C(/NC(=O)c2ccccc2)C(=O)N/N=C/c2ccc([N+](=O)[O-])c(O)c2)cc1	-3.3	0.00851	-6.7	33.8	-12.0	33.0*	33.9*	38.4	34.8*	25.8*	27.3*
CCOc1ccc(NC(=O)C(=O)N/N=C/c2cccnc2)cc1	.	-1.51	-10.3	22.2	.	7.9	.	.	.	.	.
CN1CCN(C(=S)NC(=O)c2ccc(S(=O)(=O)N3CCOCC3)cc2)CC1	.	0.0129	-14.4	11.7	-0.8	-1.2	.	.	.	.	.
C#CC(=O)N(c1ccc(OC)cc1OC)C(C(=O)NC1CCCC1)c1cccs1 (stereo unspecified)	.	.	-18.4	15.3	-6.9	35.0*	10.9	40.4	15.9	48.1*	21.4*
Nc1ncnc2c1C1(CCCCC1)Cc1ccccc1-2	5.6	0.227	-13.8	-7.8	0.9	-14.0	.	.	.	.	.
COCCn1c(=O)[nH]c2cc(C(=O)NCCc3ccc(S(N)(=O)=O)cc3)ccc2c1=O	.	0.0189	-13.2	-22.5	1.5	2.0	.	.	.	.	.
Cn1c(=O)cc(C(=O)N/N=C/c2ccc(F)cc2)[nH]c1=O	.	1.1	-9.1	2.7	.	-15.2	.	.	.	.	.
